An excerpt weighted towards active compounds, which were near 2.6% of everything screened.
Granule exo inh: lytic granule exocytosis inhibition; TALL-104 LAMP-1 surface exposure, flow cytometry; cells stimulated with thapsigargin and PMA; inhibition, % at 10 µM; actives 0.66% (n = 360,000); AID 651702;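 active = inhibition above about 55%, limit read from the data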
MC4R ag barr: human MC4R agonism via beta-arrestin; P32245; U2OS MC4R beta-arrestin complementation, luminescence; percent of melanotan II response, DMSO zero; activation, % at 8.9 µM; actives 0.98% (n = 360,000); AID 540308;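 active = activation above a per-plate cutoff, the mean activation of sample wells on that plate plus 3 SD, cut at about 8% in these data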
Target sequence (P32245 whole entry, looked up): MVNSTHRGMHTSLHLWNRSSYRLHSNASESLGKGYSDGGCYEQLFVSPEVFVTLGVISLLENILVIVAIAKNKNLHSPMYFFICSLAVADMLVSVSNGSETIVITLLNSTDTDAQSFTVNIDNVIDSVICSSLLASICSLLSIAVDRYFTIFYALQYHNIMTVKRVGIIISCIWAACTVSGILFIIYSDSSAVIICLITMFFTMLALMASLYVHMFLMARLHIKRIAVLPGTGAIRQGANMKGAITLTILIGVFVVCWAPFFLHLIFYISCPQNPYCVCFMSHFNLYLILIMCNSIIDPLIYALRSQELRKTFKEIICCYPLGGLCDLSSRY
EP2 mod: modulates human prostaglandin E2 receptor EP2 signaling; induction, % at 25 µM; P43116; actives 0.83% (n = 260,000); EP2-expressing cells, cAMP HTRF FRET, PGE2 co-stimulation;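 active = compounds whose cAMP rise, as percent of the full-agonist control response, exceeds 60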;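 also: rat C6 glioma line stably carrying human EP2 under a CMV promoter; the protocol text gives 20 µM as final concentration; 100% = response of wells given 1 µM PGE2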
Target sequence (P43116 whole entry, looked up): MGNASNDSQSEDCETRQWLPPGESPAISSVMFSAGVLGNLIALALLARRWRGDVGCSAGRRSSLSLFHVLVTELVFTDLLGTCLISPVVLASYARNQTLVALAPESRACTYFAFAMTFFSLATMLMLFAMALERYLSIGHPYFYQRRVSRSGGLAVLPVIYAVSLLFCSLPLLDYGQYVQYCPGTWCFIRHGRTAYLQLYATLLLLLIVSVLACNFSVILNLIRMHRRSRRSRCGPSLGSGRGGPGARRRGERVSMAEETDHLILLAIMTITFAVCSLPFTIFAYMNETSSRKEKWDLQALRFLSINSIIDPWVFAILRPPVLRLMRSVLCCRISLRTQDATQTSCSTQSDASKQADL
MC4R antagonist: blocks human MC4R cAMP signaling; P32245; MC4R-expressing cells, MTII-stimulated cAMP, LANCE TR-FRET; inhibition, % at 6.5 µM; actives 0.48% (n = 360,000); AID 540295;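 active = inhibition above its plate's cutoff, the mean of tested wells on that plate plus 3 SD, cut at about 29% in these data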;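 also: 0% = Melanotan II alone and 100% = Melanotan II plus saturating MCL0020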
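Assay system: human MC4R-expressing U2OS cells; reagent: Melanotan II stimulation of cells; dosing: 6.5 µM single dose; timing: compound 30 min, challenge 1 h, detection 1 h; signal: TR-FRET cAMP assay; replicates: one well per compound, no replicates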
T cell HTS: T cell immune modulation candidate; 2C CD8+ T cell-vesicle binding, flow cytometry; hits give low values; response (vesicle binding), % at 7 µM; actives 0.068% (n = 330,000); AID 2052;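 active = response, share of CD8 T cells binding vesicles, and their 90th percentile fluorescence all below set limits, cut at about 80% in these data, passing the limit was not always enough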;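 also: values below 100% mean blocked vesicle binding to the CD8+ T cells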
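Assay system: 2C TCR transgenic mouse naive CD8+ T cells, MACS-purified | Read-out: CD8+ gate FL2 mean fluorescence as % of same-row positive control | Signal: High-throughput flow cytometry with anti-B7-1 and anti-CD8 staining | Timing: Binding step 1.5 h, 37 °C, antibody labelling 20 min, ice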
PGE2 EP2 inh: blocks the human prostaglandin E2 receptor EP2. P43116. AID 1422. C6 glioma cells expressing human EP2, cAMP TR-FRET; cells stimulated with saturating PGE2. inhibition, % at 25 µM. actives 0.52% (n = 260,000);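 active = percent inhibition above 40 after rounding to a whole number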;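 also: rat C6 glioma host cells with rolipram phosphodiesterase inhibitor present; the protocol text gives 20 µM as final concentration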
U2OS cAMP counter: counter-screen for MC4R antagonists: nonselective cAMP signaling inhibitors; shares compounds with MC4R antagonist; parental U2OS, forskolin cAMP, LANCE TR-FRET; inhibition, % at 6.5 µM; actives 26% (n = 1,600); AID 602193;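 active = mean inhibition over triplicates above the low-control well mean plus 3 SD, set per campaign, cut at about 13% in these data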;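 also: signal is single emission at 671 nm which falls as cellular cAMP rises; 0% = forskolin-stimulated wells and 100% = buffer without forskolin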
MC4R antag conf: human MC4R cAMP antagonism confirmation | shares compounds with MC4R antagonist | AID 602195 | inhibition, % at 6.5 µM | actives 27% (n = 1,600) | MC4R-expressing cells, MTII-stimulated cAMP, TR-FRET; in the data active = inhibition above about 29%;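 also: 0% = agonist stimulated wells alone and 100% = agonist stimulated wells plus saturating reference antagonist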
* marks the source's active call; other numbers are inactive results.

What do the screens show for `O=C(C(=O)N(Cc1ccccc1)Cc1ccccc1)c1c(-c2ccccc2)[nH]c2ccccc12`?
Granule exo inh: 4; MC4R ag barr: 2; MC4R antagonist: 50*; U2OS cAMP counter: 1; MC4R antag conf: 11

What do the screens show for `CCOc1ccc2c(ccc(/C=C/c3cc(C)c4cccnc4c3O)[n+]2C)c1`?
Granule exo inh: -2; MC4R ag barr: 1; EP2 mod: 50; MC4R antagonist: 50*; PGE2 EP2 inh: 52*; U2OS cAMP counter: -9; MC4R antag conf: 38*

How did COc1ccc(-c2csc(N(CC3CCCO3)C(=O)c3ccc(C)cc3)n2)cc1 (stereo not drawn) do in these assays?
Granule exo inh: 2; MC4R ag barr: 1; EP2 mod: 35; MC4R antagonist: 10; T cell HTS: 367; PGE2 EP2 inh: 5

What do the screens show for `CCCCn1c(N)c(N(Cc2ccccc2OC)C(=O)COc2ccccc2C#N)c(=O)[nH]c1=O`?
Granule exo inh: 22; MC4R ag barr: 1; EP2 mod: 15; MC4R antagonist: 8; T cell HTS: 332; PGE2 EP2 inh: 12

What do the screens show for `CC(NC(=O)[C@H](C)NC(=O)C1CC(=O)N(c2ccc3c(c2)OCO3)C1)c1ccccc1` (stereo partly drawn)?
Granule exo inh: 0; MC4R ag barr: 1; MC4R antagonist: 0; T cell HTS: 283

How did COc1cccc(CNCc2ccc(OC)cc2OC)c1 do in these assays?
Granule exo inh: 4; MC4R ag barr: -1; MC4R antagonist: 10; T cell HTS: 224

How did Cc1ccc(-c2nn(-c3ccccc3)cc2NC(=O)CCl)cc1 do in these assays?
Granule exo inh: 1; MC4R ag barr: 2; EP2 mod: 47; MC4R antagonist: 37*; T cell HTS: 172; PGE2 EP2 inh: 9; U2OS cAMP counter: 10; MC4R antag conf: 41*

What do the screens show for `Cc1noc(C)c1CN1C(=O)c2cccc([N+](=O)[O-])c2C1=O`?
Granule exo inh: -2; MC4R ag barr: 0; MC4R antagonist: 30*; T cell HTS: 139; U2OS cAMP counter: 1; MC4R antag conf: -10

Results for CCOC(=O)/C=C/C(=O)Nc1cccc([N+](=O)[O-])c1 ?
Granule exo inh: 22; MC4R ag barr: -5; EP2 mod: -1; MC4R antagonist: 34*; T cell HTS: 69; PGE2 EP2 inh: 131*; U2OS cAMP counter: 26*; MC4R antag conf: 60*

What do the screens show for `COc1ccc(CCC(C)NCc2ccc(Cl)c(Cl)c2)cc1` (stereo not drawn)?
Granule exo inh: 44; MC4R ag barr: 2; MC4R antagonist: -4; T cell HTS: 269

What do the screens show for `O=c1c2ccccc2nc(/C=C/c2cccnc2)n1CCc1ccccc1`?
Granule exo inh: 15; MC4R ag barr: 0; EP2 mod: -33; MC4R antagonist: -3; T cell HTS: 292; PGE2 EP2 inh: 10

Results for COc1ccc(CN(C)CC(=O)Nc2ccccc2C(F)(F)F)cc1 ?
Granule exo inh: -2; MC4R ag barr: 1; EP2 mod: 4; MC4R antagonist: 16; T cell HTS: 381; PGE2 EP2 inh: 10

How did Cc1ccccc1NC(=O)COC(=O)c1ccc(S(C)(=O)=O)c([N+](=O)[O-])c1 do in these assays?
Granule exo inh: 6; MC4R ag barr: -2; EP2 mod: -38; MC4R antagonist: 47*; T cell HTS: 250; PGE2 EP2 inh: 9; U2OS cAMP counter: 33*; MC4R antag conf: 51*

How did CCOC(=O)C(C)Sc1nc2c(c(-c3cccs3)c1C#N)CCC2 (stereo not drawn) do in these assays?
Granule exo inh: -2; MC4R ag barr: 0; EP2 mod: 59; MC4R antagonist: 15; T cell HTS: 652; PGE2 EP2 inh: 7

How did CCOC(=O)c1cc(-c2ccccc2)sc1NC(=O)CC do in these assays?
Granule exo inh: 0; MC4R ag barr: 2; EP2 mod: 23; MC4R antagonist: 11; T cell HTS: 306; PGE2 EP2 inh: 8

What do the screens show for `O=c1[nH]n(Cc2ccccc2)c(=O)c2ccccc12`?
Granule exo inh: 4; MC4R ag barr: 0; EP2 mod: 8; MC4R antagonist: 2; T cell HTS: 706; PGE2 EP2 inh: 2

Results for O=C(/C=C/c1ccc(Cl)c([N+](=O)[O-])c1)Nc1cccc(NC(=O)c2ccco2)c1 ?
Granule exo inh: 2; MC4R ag barr: -1; EP2 mod: -92; MC4R antagonist: 45*; T cell HTS: 361; PGE2 EP2 inh: 16; U2OS cAMP counter: 53*; MC4R antag conf: 57*

What do the screens show for `O=C(O)c1cc(-c2ccc3c(c2)OCO3)nc2ccc(Br)cc12`?
Granule exo inh: -2; MC4R ag barr: -2; EP2 mod: 42; MC4R antagonist: 37*; T cell HTS: 420; PGE2 EP2 inh: 19; U2OS cAMP counter: 12; MC4R antag conf: 30*

What do the screens show for `Nc1nc(N2CCOCC2)nc(N(c2ccccc2)c2ccccc2)n1`?
Granule exo inh: 5; MC4R ag barr: 1; EP2 mod: 17; MC4R antagonist: 6; T cell HTS: 850; PGE2 EP2 inh: 16

How did CCOC(=O)c1cnc(-n2nc(C)cc2C)nc1Nc1ccc(C)cc1 do in these assays?
Granule exo inh: -2; MC4R ag barr: 1; EP2 mod: 17; MC4R antagonist: -8

What do the screens show for `COCCCn1c(SCC(=O)NCc2ccco2)nnc1-c1ccc(C(C)(C)C)cc1`?
EP2 mod: -9; PGE2 EP2 inh: 9

What do the screens show for `COC(=O)c1sc(NC(=O)c2ccoc2C)nc1C`?
Granule exo inh: -1; MC4R ag barr: -4; EP2 mod: 18; MC4R antagonist: 2; PGE2 EP2 inh: 4

What do the screens show for `O=S(=O)(c1ccc(F)cc1)N1CCN(c2nc(-c3cccnc3)nc3ccccc23)CC1`?
Granule exo inh: -3; MC4R ag barr: 4; MC4R antagonist: 30*; T cell HTS: 309; U2OS cAMP counter: 6; MC4R antag conf: 23

How did CC(C)CCOc1ccc(/C=C2\CCn3c2nc2cc(C(=O)O)ccc2c3=O)cc1 do in these assays?
Granule exo inh: 0; MC4R ag barr: 2; EP2 mod: -48; MC4R antagonist: 32*; PGE2 EP2 inh: 12; U2OS cAMP counter: 0; MC4R antag conf: -8

Results for Cc1ccc(CN(C(=O)c2ccc(Cl)c([N+](=O)[O-])c2)C2CCS(=O)(=O)C2)o1 (stereo not drawn) ?
Granule exo inh: -2; MC4R ag barr: -4; MC4R antagonist: 37*; T cell HTS: 469; U2OS cAMP counter: 19*; MC4R antag conf: 37*

Results for O=C(C1COc2ccccc2O1)N1CCN(c2ccccn2)CC1 (stereo not drawn) ?
Granule exo inh: -1; MC4R ag barr: -1; MC4R antagonist: 0; T cell HTS: 653

From PubChem BioAssay
